Data set [1] has as its target Phosphatidylinositol 3-kinase regulatory subunit beta (Homo sapiens, UniProt O00459). Kind of data set: Inhibition of human PI3K p85beta (1 to 724 residues) by ADP Glo HTS assay. An outline of the steps: (§1)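 Lipid kinase selectivity assessed in a 15-kinase panel (Dundee University lipid kinase panel), IC50 determined.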
For orientation: ADP-Glo turns the ADP formed in a reaction into a luminescent signal.

In data set [2] the target is Phosphatidylinositol 4,5-bisphosphate 3-kinase catalytic subunit gamma isoform (Mus musculus, UniProt Q9JHG7). Briefly: Inhibition of PI3Kgamma in mouse RAW264 cells assessed as decrease in AKT phosphorylation at Ser473. It counts as cell-based. An outline of the steps: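 Mouse monocytic RAW264 cells; inhibition of AKT Ser473 phosphorylation measured; single determination (n=1).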

A short description of data set [3]: Lipophilicity, log D of the compound at pH 7.4. Conditions: buffer.
Data set [4] can be described thus: Intrinsic clearance in human hepatocytes assessed per million cells. It counts as ADME, cell-based, Hepatocyte. Conditions: read-out: CLH.
The target in data set [5] is Phosphatidylinositol 4,5-bisphosphate 3-kinase catalytic subunit alpha isoform (Homo sapiens, UniProt P42336). Kind of data set: Inhibition of recombinant human PI3Kalpha using PIP2 as substrate preincubated for 20 mins followed by substrate addition measured after 80 mins in presence of ATP by Kinase Glo luminescence assay.
For data set [6], the target named is Phosphatidylinositol 4,5-bisphosphate 3-kinase catalytic subunit beta isoform (Homo sapiens, UniProt P42338). Kind of data set: Inhibition of recombinant human PI3Kbeta using PIP2 as substrate preincubated for 20 mins followed by substrate addition measured after 80 mins in presence of ATP by Kinase Glo luminescence assay.
For data set [7], the target named is T1, Phosphatidylinositol 4,5-bisphosphate 3-kinase catalytic subunit delta isoform (Homo sapiens, UniProt O00329).
T1 sequence (O00329 whole entry): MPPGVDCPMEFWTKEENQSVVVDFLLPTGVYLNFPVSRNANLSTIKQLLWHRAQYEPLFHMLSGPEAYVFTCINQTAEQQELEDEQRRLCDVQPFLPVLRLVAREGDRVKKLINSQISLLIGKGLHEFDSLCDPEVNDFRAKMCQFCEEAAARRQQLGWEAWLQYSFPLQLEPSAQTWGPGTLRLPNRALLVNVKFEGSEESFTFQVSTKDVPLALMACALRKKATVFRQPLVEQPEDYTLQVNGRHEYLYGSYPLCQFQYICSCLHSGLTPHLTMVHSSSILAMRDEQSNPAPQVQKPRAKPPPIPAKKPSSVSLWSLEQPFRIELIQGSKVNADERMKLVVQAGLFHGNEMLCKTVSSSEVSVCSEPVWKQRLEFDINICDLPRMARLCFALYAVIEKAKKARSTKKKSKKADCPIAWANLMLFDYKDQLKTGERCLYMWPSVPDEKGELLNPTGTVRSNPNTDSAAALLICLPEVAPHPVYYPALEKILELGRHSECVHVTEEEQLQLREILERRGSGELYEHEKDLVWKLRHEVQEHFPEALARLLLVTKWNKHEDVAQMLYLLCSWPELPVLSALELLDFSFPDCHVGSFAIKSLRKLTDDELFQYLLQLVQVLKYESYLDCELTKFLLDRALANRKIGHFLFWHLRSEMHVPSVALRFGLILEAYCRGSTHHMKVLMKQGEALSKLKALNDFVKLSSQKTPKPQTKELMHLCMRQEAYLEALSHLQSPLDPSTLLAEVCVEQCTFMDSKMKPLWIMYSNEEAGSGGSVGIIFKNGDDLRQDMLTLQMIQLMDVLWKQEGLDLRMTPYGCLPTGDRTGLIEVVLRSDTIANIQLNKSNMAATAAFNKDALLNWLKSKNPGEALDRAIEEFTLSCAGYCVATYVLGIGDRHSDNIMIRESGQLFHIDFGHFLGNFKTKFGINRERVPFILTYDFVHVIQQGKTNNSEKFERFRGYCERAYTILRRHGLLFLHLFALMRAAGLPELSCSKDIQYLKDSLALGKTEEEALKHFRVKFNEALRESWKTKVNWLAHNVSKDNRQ
Briefly: Inhibition of recombinant human PI3Kdelta using PIP2 as substrate preincubated for 20 mins followed by substrate addition measured after 80 mins in presence of ATP by Kinase Glo luminescence assay. Background: Kinase-Glo measures the ATP left after a reaction by luminescence.

Data set [8] in a line: Clearance in mouse blood at 5 umol/kg, iv or 30 umol/kg, po. It counts as ADME, organism-based.
A short description of data set [9]: Clearance in dog blood at 4 umol/kg, iv or 10 umol/kg, po. It counts as ADME, organism-based, Canis lupus familiaris.
Data set [10] is described as follows: Oral bioavailability in mouse blood at 30 umol/kg. It counts as ADME, organism-based.
The nature of data set [11]: Fraction unbound in mouse plasma. It counts as ADME, cell-free. The method in brief: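 Plasma protein binding in mouse, dog or human plasma, reported as fraction unbound (%).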
A short description of data set [12]: Intrinsic clearance in mouse hepatocytes assessed per million cells. It counts as ADME, cell-based, Hepatocyte. Conditions: read-out: CLH. An outline of the steps: (§2)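 Intrinsic clearance measured in mouse or dog hepatocytes, expressed as CL_int in […].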
Data set [13] is described as follows: Intrinsic clearance in dog hepatocytes assessed per million cells. It counts as ADME, cell-based, Canis lupus familiaris, Hepatocyte. Conditions: read-out: CLH. The method in brief:
as §2

A short description of data set [14]: Aqueous solubility of the compound in FASSIF. It counts as physicochemical. An outline of the steps:
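Solubility from crystalline solid in Fasted Simulated Intestinal Fluid (FASSIF), µg/mL.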

For the next data set, the target named is Cytochrome P450 2D6 (Homo sapiens, UniProt P10635). Kind of data set: Inhibition of CYP2D6 (unknown origin). It counts as ADME.
For data set [15], the system named is Mus musculus. Briefly: In vivo inhibition of AKT phosphorylation at Ser473 in nude mouse xenografted with PTEN-deficient human PC3 cells at 100 mg/kg, po administered as single dose measured after 30 mins to 8 hrs. It counts as functional, organism-based. The method in brief: (§3)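 Single oral dose (100 or 30 mg/kg) to nude mice carrying PTEN-deficient PC3 prostate xenografts; tumour AKT Ser473 phosphorylation measured at 30 min, 2 h and 8 h, with free plasma concentration determined at same time points.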

Data set [16] relates to Mus musculus. Briefly: In vivo inhibition of AKT phosphorylation at Ser473 in nude mouse xenografted with PTEN-deficient human PC3 cells at 30 mg/kg, po administered as single dose measured after 30 mins to 8 hrs. It counts as functional, organism-based. An outline of the steps: as §3
Data set [17] concerns PC-3. Kind of data set: Antitumor activity against PTEN-deficient human PC3 cells xenografted in nude mouse assessed as tumor growth inhibition at 100 mg/kg, po bid relative to control. It counts as functional. To be noted: PC-3, po, read-out: TGI. An outline of the steps: (§4)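 Nude mice bearing PTEN-deficient PC3 prostate tumour xenografts; compound given orally twice daily (b.i.d.) at 100 or 50 mg/kg over chronic dosing; tumour growth inhibition versus control determined at end of study.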
Background: Xenograft models place foreign cells or tissue in a host animal.

The subject of data set [18] is PC-3. Briefly: Antitumor activity against PTEN-deficient human PC3 cells xenografted in nude mouse assessed as tumor growth inhibition at 50 mg/kg, po bid relative to control. It counts as functional. To be noted: PC-3, po, read-out: TGI. The method in brief:
as §4

For data set [19], the target named is MAP/microtubule affinity-regulating kinase 4 (Homo sapiens) (UniProt Q96L34). Kind of data set: Inhibition of human MARK4 (2 to 752 residues) at 1 uM after 5 mins in presence of [33P]ATP by filter binding assay relative to control.
The target in another data set is Sphingosine kinase 1 (Homo sapiens, UniProt Q9NYA1). Kind of data set: Inhibition of human SphK1 (1 to 384 residues) by ATP-Glo HTS assay. An outline of the steps:
as §1

Data set [20] concerns the target Serine/threonine-protein kinase mTOR (Homo sapiens, UniProt P42345). Briefly: Inhibition of mTOR (unknown origin).
The target of the next data set is Sphingosine kinase 2 (Homo sapiens, UniProt Q9NRA0). Kind of data set: Inhibition of human SPHK 2 (1 to 654 residues) by ADP Glo HTS assay. An outline of the steps:
as §1

The target in data set [21] is Diacylglycerol kinase beta (Homo sapiens, UniProt Q9Y6T7). Briefly: Inhibition of human DGKbeta (1 to 804 residues) by ADP Glo HTS assay. The method in brief:
as §1

Molecules are shown by their SMILES. Values after ≈ are worked out from the molar mass of the structure shown. Active and inactive are the calls of the source. The rule behind the calls is not given here.

The record followed here is ChEMBL document CHEMBL4014298, “Discovery of a series of 8-(1-phenylpyrrolidin-2-yl)-6-carboxamide-2-morpholino-4H-chromen-4-one as PI3Kβ/δ inhibitors for the treatment of PTEN-deficient tumours” (Bioorg Med Chem Lett, 2017).

Phosphatidylinositol 4,5-bisphosphate 3-kinase catalytic subunit gamma isoform, sequence (Q9JHG7 whole entry, canonical isoform): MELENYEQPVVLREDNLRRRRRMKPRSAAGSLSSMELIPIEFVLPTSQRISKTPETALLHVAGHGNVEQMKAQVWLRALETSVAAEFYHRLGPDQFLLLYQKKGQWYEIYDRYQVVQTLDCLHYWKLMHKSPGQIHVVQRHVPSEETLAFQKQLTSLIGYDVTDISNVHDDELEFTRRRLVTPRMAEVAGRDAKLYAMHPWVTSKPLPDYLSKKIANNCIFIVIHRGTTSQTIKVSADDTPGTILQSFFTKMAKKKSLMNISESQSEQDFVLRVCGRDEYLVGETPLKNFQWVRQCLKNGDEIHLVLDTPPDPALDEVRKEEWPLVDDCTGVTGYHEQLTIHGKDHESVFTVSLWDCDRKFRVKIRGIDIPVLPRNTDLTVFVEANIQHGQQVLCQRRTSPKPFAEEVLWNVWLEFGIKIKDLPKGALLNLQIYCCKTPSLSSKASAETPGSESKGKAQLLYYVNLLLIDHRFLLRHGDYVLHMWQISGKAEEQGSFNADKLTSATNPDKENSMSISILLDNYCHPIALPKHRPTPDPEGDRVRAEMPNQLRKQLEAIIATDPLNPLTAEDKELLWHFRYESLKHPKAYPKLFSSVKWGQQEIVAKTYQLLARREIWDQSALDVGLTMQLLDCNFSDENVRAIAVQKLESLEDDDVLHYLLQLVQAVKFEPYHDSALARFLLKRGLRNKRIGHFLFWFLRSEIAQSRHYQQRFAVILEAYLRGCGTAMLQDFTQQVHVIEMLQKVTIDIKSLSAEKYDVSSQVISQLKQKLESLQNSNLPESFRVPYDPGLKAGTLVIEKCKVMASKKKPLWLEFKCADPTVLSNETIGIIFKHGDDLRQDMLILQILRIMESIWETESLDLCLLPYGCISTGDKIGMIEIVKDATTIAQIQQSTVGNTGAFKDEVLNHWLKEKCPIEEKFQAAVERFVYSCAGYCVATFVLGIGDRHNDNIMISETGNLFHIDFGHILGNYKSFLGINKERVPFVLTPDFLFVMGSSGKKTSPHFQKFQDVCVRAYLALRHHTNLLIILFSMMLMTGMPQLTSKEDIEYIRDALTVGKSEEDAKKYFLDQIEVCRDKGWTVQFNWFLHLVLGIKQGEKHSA
Phosphatidylinositol 4,5-bisphosphate 3-kinase catalytic subunit alpha isoform, sequence (P42336 whole entry, canonical isoform): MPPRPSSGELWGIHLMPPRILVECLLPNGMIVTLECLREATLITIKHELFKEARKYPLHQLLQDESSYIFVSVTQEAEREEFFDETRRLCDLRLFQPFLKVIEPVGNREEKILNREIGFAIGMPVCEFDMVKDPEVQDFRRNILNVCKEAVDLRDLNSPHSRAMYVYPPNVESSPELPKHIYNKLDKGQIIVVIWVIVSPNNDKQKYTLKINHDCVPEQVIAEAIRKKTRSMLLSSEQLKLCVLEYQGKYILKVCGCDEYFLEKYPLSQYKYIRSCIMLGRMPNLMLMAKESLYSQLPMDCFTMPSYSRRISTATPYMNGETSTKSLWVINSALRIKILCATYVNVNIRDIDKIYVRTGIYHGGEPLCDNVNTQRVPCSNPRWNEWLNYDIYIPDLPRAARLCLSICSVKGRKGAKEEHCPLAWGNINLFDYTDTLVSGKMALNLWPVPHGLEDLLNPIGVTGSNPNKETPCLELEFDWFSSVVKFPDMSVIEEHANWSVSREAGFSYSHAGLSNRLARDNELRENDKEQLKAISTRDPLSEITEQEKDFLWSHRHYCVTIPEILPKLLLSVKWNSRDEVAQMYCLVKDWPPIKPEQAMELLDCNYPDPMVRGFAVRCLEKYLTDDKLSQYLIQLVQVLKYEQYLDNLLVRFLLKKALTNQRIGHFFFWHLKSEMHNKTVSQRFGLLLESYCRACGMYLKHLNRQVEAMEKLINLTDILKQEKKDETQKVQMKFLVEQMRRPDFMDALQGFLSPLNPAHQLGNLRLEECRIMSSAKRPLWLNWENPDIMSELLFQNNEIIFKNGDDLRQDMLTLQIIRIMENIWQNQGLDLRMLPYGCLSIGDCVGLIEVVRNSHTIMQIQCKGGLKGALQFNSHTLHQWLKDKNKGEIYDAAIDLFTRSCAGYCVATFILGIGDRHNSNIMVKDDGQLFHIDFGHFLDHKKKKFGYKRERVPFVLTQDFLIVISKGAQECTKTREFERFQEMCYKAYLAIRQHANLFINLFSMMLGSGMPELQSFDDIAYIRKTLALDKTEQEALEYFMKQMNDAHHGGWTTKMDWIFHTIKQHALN
MAP/microtubule affinity-regulating kinase 4 (Homo sapiens), sequence (Q96L34 whole entry, the tested form may be a part): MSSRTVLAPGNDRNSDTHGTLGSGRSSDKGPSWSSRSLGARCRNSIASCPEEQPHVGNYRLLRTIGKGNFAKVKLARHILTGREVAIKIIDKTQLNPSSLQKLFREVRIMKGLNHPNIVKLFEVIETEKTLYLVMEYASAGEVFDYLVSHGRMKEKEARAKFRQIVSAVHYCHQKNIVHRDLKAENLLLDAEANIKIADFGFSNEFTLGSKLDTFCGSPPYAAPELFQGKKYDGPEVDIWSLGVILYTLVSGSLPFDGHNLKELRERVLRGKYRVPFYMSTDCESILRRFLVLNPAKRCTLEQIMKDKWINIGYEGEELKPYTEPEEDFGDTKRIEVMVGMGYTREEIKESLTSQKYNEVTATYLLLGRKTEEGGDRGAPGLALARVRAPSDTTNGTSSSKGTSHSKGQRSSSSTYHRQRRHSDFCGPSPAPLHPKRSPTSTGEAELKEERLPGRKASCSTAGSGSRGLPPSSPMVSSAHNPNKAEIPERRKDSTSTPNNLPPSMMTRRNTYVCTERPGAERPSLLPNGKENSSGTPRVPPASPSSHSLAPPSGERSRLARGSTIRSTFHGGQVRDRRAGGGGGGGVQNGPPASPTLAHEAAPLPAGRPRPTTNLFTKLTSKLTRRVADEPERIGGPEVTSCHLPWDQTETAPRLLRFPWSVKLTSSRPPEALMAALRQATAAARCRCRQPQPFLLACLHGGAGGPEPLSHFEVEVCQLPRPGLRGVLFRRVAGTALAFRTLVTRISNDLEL
Phosphatidylinositol 3-kinase regulatory subunit beta, sequence (O00459 whole entry, the tested form may be a part): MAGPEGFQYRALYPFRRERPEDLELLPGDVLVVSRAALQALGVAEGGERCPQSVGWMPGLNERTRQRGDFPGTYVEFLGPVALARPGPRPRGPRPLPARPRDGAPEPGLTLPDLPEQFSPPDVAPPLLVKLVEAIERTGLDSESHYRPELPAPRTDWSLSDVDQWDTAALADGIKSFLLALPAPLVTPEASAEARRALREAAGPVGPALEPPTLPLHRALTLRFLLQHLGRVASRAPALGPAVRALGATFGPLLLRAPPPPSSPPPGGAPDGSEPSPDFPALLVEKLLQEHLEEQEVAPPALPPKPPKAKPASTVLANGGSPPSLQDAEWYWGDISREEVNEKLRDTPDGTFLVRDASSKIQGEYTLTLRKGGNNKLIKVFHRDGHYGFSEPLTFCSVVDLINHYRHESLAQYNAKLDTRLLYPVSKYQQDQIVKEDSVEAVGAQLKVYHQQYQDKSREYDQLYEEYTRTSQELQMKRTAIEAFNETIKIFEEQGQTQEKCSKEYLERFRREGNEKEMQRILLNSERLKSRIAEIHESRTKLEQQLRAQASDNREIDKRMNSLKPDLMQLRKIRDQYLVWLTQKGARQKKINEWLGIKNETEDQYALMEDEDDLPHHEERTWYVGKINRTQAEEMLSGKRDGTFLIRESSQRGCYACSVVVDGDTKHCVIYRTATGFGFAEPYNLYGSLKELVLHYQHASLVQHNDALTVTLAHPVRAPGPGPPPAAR
Sphingosine kinase 1, sequence (Q9NYA1 whole entry, the tested form may be a part): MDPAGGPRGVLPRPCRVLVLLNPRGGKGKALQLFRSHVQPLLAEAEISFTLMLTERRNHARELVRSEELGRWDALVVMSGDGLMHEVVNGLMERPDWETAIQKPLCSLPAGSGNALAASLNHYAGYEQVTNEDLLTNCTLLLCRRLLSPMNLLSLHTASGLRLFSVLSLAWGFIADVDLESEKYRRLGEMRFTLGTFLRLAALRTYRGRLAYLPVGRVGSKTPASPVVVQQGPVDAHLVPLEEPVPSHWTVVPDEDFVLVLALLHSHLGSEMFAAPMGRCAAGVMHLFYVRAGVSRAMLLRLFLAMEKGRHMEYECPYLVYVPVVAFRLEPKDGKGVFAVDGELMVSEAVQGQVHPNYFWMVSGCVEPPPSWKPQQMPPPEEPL
Sphingosine kinase 2, sequence (Q9NRA0 whole entry, the tested form may be a part): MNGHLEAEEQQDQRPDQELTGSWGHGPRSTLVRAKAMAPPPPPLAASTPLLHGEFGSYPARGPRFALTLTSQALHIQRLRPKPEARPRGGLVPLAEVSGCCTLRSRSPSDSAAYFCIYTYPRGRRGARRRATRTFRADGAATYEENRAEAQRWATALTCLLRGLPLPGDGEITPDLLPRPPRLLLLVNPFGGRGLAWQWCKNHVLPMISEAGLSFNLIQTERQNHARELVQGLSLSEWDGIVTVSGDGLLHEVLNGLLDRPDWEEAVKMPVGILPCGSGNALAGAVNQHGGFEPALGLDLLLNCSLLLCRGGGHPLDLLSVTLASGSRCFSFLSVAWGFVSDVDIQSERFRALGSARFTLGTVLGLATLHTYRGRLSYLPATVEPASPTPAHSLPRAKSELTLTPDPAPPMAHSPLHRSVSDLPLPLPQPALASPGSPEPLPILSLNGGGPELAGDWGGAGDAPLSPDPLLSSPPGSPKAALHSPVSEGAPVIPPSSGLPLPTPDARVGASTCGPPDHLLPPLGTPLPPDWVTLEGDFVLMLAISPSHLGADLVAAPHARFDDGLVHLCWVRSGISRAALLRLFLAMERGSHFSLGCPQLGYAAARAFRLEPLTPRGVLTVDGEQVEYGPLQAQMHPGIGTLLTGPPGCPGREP

Usually IC50 stands for the concentration at which inhibition is half-maximal. What is called logD is lipophilicity at a set pH, counting ionised and neutral species. What is called bioavailability is dose-corrected exposure relative to a reference, in per cent. Read a low bioavailability as little systemic uptake. The fraction unbound is the share of the substance not bound to proteins or other matrix. The low end stands for little free substance, the high end for much free substance. One may read the solubility as how much of the substance goes into solution per volume. The term inhibition denotes how much of the control response was suppressed. `O=C(c1cc([C@H]2CCCN2c2cc(F)cc(F)c2)c2oc(N3CCOCC3)cc(=O)c2c1)N1CCOCC1`: the IC50 in data set [1] was above 50 µM; in [2] it was 1.5 µM; in [5], 0.013 µM; in [6], 0.0071 µM; in [7], 0.0086 µM; at Cytochrome P450 2D6, above 30 µM. Further, the half-maximal inhibitory concentration (IC50) is 29 µM on Sphingosine kinase 1, 42 µM in data set [20], above 50 µM at Sphingosine kinase 2 and above 50 µM in data set [21]. For the same molecule, the logD in data set [3] came to 2.5. In addition, the figures for the hepatocyte CLint in [4], in data set [12] and in [13] were 2.7 to 5 µL/min/1e6 cells, 68 µL/min/1e6 cells and 23 µL/min/1e6 cells, respectively. Also, the clearance in [8] worked out at 3.6 L/h/kg; in [9], 1.38 L/h/kg. The molecule also yielded a bioavailability in data set [10] of 26%. This molecule also showed a fraction unbound in data set [11] of 0.19. In addition, the concentration in solution in [14] (solubility) came to 0.43 mg/mL (≈ 818 µM). In addition, the inhibition entry in the data set with Mus musculus [15] and in the data set with Mus musculus [16] was “Active” throughout. For the same molecule, the inhibition in vivo at 100 mg/kg in the data set on PC-3 [17] was 83%. The inhibition in vivo at 50 mg/kg in the data set on PC-3 [18] is 71%. Also, the inhibition in data set [19] is 32%.
